Measurements: ChEMBL document CHEMBL4350961, “Discovery of Pyrrolo[3,2- d]pyrimidin-4-one Derivatives as a New Class of Potent and Cell-Active Inhibitors of P300/CBP-Associated Factor Bromodomain” (J Med Chem, 2019)
The source made the active and inactive calls. No cut-off for these calls is given here.

Key:
[1] = molecular target: Tyrosine-protein kinase FRK (Homo sapiens) (UniProt P42685); experiment: Inhibition of human PTK5 (218 to end residues) using GGEEEEYFELVKKKK as substrate measured after 40 mins in presence of [gamma33P]ATP by scintillation counting method
Outline: (§1)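 Kinase panel of 422 kinases screened by Eurofins KinaseProfiler at a single test-compound concentration of 10 µM.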

[2] = molecular target: Histone acetyltransferase KAT2A (Homo sapiens, UniProt Q92830); experiment: Binding affinity to human N-terminal His-tagged GCN5 by isothermal titration calorimetry
[3] = molecular target: Bromodomain-containing protein 7 (Homo sapiens) (UniProt Q9NPI1); experiment: Binding affinity to human partial length BRD7 (L125 to R254 residues) expressed in mammalian expression system at 1 uM by BROMOscan assay
Outline: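 BROMOscan bromodomain cross-screen run by an outside service, compound at 1 µM against 32 recombinant bromodomains. Binding given as percent of control.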

[4] = Cmax in Sprague-Dawley rat at 10 mg/kg, po administered via gavage by LC-MS/MS analysis; assay type: ADME, organism-based; parameters: dose 10 mg/kg, route oral; conditions: in vivo
Outline: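 Serial jugular-vein blood taken at set times, spun to plasma at 4 ℃, stored at -80 °C. Plasma extracted with acetonitrile containing internal standard, quantified by LC-MS/MS; noncompartmental fit.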

[5] = molecular target: NUAK family SNF1-like kinase 1 (Homo sapiens) (UniProt O60285); experiment: Inhibition of recombinant human ARK5 (2 to end residues) at 10 uM using KKKVSRSGLYRSPSMPENLNRPR as substrate measured after 40 mins in presence of [gamma33P]ATP by scintillation counting method
[6] = molecular target: Cyclin-dependent kinase 5/CDK5 activator 1 (Homo sapiens) (UniProt Q00535+Q15078); experiment: Inhibition of recombinant full-length human CDK5/p35 at 10 uM using histone H1 as substrate measured after 40 mins in presence of [gamma33P]ATP by scintillation counting method; assay type: protein-complex assay
[7] = molecular target: Dual specificity protein kinase CLK3 (Homo sapiens) (UniProt P49761); experiment: Inhibition of recombinant full-length human CLK3 at 10 uM using ERMRPRKRQGSVRRRV as substrate measured after 40 mins in presence of [gamma33P]ATP by scintillation counting method
[8] = test system: Mast/stem cell growth factor receptor Kit (Homo sapiens), P10721 [D816H]; experiment: Inhibition of recombinant human c-Kit D816H mutant (544 to end residues) at 10 uM using GGMEDIYFEFMGGKKK as substrate measured after 40 mins in presence of [gamma33P]ATP by scintillation counting method
[9] = test system: Mast/stem cell growth factor receptor Kit (Homo sapiens), P10721 [V654A]; experiment: Inhibition of recombinant human c-Kit V654A mutant (544 to end residues) at 10 uM using GGMEDIYFEFMGGKKK as substrate measured after 40 mins in presence of [gamma33P]ATP by scintillation counting method
[10] = test system: Epidermal growth factor receptor (Homo sapiens), P00533 [T790M]; experiment: Inhibition of recombinant human EGFR T790M mutant (696 to end residues) at 10 uM using GGMEDIYFEFMGGKKK as substrate measured after 40 mins in presence of [gamma33P]ATP by scintillation counting method
Homo sapiens [11] = species on record: Homo sapiens; experiment: Inhibition of recombinant human EphB2 A848S/ K918E mutant (560 to end residues) at 10 uM using KTFCGTPEYLAPEVRREPRILSEEEQEMFRDFDYIADWC as substrate measured after 40 mins in presence of [gamma33P]ATP by scintillation counting method
[12] = test system: Receptor tyrosine-protein kinase erbB-2 (Homo sapiens), P04626 [G778D]; experiment: Inhibition of recombinant human ErbB2 G778D mutant (676 to end residues) at 10 uM using poly (Glu, Tyr) 4:1 as substrate measured after 40 mins in presence of [gamma33P]ATP by scintillation counting method
[13] = molecular target: G protein-coupled receptor kinase 6 (Homo sapiens) (UniProt P43250); experiment: Inhibition of recombinant full-length human GRK6 at 10 uM using casein as substrate measured after 40 mins in presence of [gamma33P]ATP by scintillation counting method
[14] = molecular target: Mitogen-activated protein kinase kinase kinase kinase 5 (Homo sapiens) (UniProt Q9Y4K4); experiment: Inhibition of recombinant full-length human MAP4K5 at 10 uM using myelin basic protein as substrate measured after 40 mins in presence of [gamma33P]ATP by scintillation counting method
[15] = test system: Hepatocyte growth factor receptor (Homo sapiens), P08581 [D1228N]; experiment: Inhibition of recombinant human MET A1209G/V1290L/D1246N mutant (974 to end residues) at 10 uM using KKKGQEEEYVFIE as substrate measured after 40 mins in presence of [gamma33P]ATP by scintillation counting method
[16] = test system: Hepatocyte growth factor receptor (Homo sapiens), P08581 [Y1230H]; experiment: Inhibition of recombinant human MET A1209G/V1290L/Y1248H mutant (974 to end residues) at 10 uM using KKKGQEEEYVFIE as substrate measured after 40 mins in presence of [gamma33P]ATP by scintillation counting method
[17] = molecular target: Myosin light chain kinase, smooth muscle (Homo sapiens) (UniProt Q15746); experiment: Inhibition of recombinant human MLCK (1425 to 1771 residues) at 10 uM using […] as substrate measured after 40 mins in presence of [gamma33P]ATP by scintillation counting method
[18] = molecular target: Mitogen-activated protein kinase kinase kinase 11 (Homo sapiens) (UniProt Q16584); experiment: Inhibition of human MLK3 at 10 uM by radiometric method; outline: as §1
[19] = molecular target: Serine/threonine-protein kinase Nek11 (Homo sapiens) (UniProt Q8NG66); experiment: Inhibition of recombinant full-length human NEK11 at 10 uM using myelin basic protein as substrate measured after 40 mins in presence of [gamma33P]ATP by scintillation counting method
[20] = molecular target: Serine/threonine-protein kinase 32A (Homo sapiens) (UniProt Q8WU08); experiment: Inhibition of recombinant full-length human STK32A at 10 uM using casein as substrate measured after 120 mins in presence of [gamma33P]ATP by scintillation counting method
[21] = test system: Angiopoietin-1 receptor (Homo sapiens), Q02763 [Q939H,Q940H,Y897S]; experiment: Inhibition of human Tie2 Q939H/Q940H/Y897S mutant (771 to end residues) using EFPIYDFLPAKKK as substrate measured after 40 mins in presence of [gamma33P]ATP by scintillation counting method
Homo sapiens [22] = species on record: Homo sapiens; experiment: Inhibition of recombinant full-length human ATRIP/ATR M211T mutant at 10 uM using GST-cMyc-p53 as substrate measured after 40 mins by fluorescence assay
Mus musculus [23] = species on record: Mus musculus; experiment: Inhibition of recombinant full-length mouse PI3K p110alpha/p85alpha at 10 uM using phosphatidylinositol-4, 5-bisphosphate as substrate measured after 40 mins by HTRF assay
Mus musculus [24] = species on record: Mus musculus; experiment: Inhibition of recombinant full-length mouse PI3K p110beta/p85alpha R123L mutant at 10 uM using phosphatidylinositol-4, 5-bisphosphate as substrate measured after 40 mins by HTRF assay

Sequence of G protein-coupled receptor kinase 6 (Homo sapiens) (P43250 whole entry, looked up): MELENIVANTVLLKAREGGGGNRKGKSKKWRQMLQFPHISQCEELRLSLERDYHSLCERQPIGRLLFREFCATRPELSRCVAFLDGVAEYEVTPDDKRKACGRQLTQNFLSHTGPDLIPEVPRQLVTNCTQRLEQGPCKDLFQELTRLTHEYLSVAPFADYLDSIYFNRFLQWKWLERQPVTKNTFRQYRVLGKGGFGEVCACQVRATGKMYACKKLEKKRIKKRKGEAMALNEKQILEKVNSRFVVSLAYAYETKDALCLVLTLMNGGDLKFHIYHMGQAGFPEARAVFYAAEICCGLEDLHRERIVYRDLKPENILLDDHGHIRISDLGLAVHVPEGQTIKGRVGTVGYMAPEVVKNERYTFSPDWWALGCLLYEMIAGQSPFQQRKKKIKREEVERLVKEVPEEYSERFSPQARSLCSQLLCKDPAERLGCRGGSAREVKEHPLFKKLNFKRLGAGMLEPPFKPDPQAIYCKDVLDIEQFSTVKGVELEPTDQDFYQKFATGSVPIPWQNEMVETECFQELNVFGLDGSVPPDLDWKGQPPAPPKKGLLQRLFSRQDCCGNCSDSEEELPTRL
Sequence of Serine/threonine-protein kinase Nek11 (Homo sapiens) (Q8NG66 whole entry): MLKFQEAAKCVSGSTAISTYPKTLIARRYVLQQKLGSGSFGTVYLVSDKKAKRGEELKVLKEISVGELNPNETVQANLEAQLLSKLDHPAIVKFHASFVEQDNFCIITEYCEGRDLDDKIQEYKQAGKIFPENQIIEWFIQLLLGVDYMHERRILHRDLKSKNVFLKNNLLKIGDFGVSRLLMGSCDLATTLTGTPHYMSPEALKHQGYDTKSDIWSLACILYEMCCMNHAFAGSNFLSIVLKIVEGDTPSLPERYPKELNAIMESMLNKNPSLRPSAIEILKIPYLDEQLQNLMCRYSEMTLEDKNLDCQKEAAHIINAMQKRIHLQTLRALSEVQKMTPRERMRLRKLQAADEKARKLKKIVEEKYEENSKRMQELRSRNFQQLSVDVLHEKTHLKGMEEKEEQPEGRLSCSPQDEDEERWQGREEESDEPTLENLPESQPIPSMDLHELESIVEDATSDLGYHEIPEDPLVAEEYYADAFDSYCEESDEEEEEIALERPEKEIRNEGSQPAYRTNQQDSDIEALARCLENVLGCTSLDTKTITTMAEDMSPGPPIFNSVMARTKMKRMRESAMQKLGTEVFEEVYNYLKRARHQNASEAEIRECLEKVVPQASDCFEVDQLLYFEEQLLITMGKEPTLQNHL
Sequence of Serine/threonine-protein kinase 32A (Homo sapiens) (Q8WU08 whole entry): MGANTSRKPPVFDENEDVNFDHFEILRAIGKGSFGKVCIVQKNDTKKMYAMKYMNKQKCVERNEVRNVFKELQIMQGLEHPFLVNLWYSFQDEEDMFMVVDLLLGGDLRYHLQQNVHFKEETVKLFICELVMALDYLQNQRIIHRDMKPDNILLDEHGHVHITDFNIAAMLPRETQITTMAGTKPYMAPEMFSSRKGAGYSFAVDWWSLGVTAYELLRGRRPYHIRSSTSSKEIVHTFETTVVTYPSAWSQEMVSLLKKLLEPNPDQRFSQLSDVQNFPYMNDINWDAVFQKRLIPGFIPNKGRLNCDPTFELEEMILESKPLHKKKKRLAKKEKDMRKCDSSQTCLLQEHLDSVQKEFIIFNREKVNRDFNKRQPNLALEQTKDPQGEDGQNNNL
Sequence of Receptor tyrosine-protein kinase erbB-2 (Homo sapiens), P04626 [G778D] (P04626 whole entry G778D): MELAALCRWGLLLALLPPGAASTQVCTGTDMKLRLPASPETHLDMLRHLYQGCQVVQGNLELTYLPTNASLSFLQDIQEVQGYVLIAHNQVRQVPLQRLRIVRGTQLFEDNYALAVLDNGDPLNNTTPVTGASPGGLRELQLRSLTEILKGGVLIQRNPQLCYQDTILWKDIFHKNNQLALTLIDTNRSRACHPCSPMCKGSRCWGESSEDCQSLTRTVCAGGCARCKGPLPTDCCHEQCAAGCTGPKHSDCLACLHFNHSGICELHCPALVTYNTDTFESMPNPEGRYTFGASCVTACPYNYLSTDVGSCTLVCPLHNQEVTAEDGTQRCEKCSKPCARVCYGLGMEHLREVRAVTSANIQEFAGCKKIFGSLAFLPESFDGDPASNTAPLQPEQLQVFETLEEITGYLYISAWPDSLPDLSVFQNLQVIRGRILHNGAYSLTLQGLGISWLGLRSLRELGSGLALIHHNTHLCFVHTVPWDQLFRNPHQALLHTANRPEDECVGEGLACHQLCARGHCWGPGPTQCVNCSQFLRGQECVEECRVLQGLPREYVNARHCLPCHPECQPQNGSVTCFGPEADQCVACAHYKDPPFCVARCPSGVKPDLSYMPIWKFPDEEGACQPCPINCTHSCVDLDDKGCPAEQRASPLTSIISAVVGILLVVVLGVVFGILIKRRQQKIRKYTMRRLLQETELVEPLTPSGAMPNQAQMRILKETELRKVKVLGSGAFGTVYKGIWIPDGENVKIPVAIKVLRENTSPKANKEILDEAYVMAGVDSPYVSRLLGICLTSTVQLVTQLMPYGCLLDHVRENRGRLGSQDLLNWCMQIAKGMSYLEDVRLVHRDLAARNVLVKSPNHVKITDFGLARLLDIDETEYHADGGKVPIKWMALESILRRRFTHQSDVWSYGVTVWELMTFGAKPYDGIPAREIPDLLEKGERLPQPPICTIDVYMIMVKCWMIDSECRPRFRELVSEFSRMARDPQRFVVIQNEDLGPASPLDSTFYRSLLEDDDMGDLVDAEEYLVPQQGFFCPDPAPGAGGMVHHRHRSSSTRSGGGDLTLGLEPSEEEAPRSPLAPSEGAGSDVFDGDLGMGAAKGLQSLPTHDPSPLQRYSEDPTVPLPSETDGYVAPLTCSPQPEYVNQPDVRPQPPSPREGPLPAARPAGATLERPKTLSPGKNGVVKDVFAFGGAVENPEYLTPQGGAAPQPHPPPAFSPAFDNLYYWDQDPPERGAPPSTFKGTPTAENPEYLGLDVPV
Sequence of Histone acetyltransferase KAT2A (Q92830 whole entry, the tested form may be a part): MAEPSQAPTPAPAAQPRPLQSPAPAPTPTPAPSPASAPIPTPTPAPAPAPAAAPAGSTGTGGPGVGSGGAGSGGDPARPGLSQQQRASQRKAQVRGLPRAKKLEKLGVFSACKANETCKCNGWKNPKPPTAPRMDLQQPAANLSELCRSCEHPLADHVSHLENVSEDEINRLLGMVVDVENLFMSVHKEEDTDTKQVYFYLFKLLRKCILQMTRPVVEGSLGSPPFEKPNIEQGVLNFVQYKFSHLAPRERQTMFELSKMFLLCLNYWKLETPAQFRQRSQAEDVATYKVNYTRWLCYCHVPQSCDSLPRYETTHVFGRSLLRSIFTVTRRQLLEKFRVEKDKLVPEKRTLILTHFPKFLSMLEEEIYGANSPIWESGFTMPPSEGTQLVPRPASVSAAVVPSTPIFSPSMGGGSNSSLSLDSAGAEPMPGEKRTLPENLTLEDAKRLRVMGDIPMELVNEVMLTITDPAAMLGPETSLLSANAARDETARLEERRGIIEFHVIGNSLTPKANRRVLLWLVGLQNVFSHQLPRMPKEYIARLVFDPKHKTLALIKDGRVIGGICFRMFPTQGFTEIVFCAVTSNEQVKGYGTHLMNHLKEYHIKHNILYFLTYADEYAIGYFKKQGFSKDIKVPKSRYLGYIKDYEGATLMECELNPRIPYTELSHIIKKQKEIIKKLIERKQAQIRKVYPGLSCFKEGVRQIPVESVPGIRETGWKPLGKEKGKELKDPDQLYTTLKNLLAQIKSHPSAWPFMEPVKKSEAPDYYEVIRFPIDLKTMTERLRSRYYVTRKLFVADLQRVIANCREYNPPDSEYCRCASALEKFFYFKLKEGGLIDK
Sequence of Mitogen-activated protein kinase kinase kinase kinase 5 (Homo sapiens) (Q9Y4K4 whole entry, looked up): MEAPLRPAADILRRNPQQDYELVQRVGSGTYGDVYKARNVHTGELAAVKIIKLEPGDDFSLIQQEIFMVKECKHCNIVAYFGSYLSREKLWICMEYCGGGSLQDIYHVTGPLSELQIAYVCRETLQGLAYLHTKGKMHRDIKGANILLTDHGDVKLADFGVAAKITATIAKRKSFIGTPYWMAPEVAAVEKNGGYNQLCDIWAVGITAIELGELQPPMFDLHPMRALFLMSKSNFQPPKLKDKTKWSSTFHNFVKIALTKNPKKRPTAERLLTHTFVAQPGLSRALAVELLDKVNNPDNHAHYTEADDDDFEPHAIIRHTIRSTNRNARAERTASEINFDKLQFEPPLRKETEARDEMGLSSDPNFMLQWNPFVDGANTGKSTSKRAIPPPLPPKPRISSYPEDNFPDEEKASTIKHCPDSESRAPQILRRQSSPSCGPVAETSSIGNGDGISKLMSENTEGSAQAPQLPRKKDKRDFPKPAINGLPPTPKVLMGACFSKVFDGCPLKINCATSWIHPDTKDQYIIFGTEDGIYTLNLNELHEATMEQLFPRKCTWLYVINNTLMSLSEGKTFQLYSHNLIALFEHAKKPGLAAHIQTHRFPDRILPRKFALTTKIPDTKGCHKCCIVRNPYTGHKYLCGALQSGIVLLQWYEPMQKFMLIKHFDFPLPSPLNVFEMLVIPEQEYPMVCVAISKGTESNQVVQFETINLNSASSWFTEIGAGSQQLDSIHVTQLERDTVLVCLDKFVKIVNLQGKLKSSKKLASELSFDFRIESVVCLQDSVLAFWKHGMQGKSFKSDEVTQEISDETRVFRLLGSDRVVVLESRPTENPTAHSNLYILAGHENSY
Sequence of Tyrosine-protein kinase FRK (Homo sapiens) (P42685 whole entry): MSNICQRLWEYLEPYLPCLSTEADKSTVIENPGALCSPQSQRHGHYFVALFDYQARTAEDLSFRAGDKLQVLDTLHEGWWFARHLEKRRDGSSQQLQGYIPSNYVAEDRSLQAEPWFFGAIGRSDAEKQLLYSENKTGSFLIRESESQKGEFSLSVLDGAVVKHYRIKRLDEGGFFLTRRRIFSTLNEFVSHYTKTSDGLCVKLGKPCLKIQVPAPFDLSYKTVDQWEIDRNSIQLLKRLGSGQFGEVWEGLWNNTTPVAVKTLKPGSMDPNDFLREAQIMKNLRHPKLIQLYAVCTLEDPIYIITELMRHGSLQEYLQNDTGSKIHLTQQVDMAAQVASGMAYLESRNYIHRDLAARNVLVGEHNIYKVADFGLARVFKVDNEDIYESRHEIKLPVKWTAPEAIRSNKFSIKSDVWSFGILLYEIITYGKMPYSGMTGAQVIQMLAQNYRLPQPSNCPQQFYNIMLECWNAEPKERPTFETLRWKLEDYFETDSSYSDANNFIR

For `CN1C[C@H](Nc2nc3cc[nH]c3c(=O)n2C)C[C@H](c2ccc3c(c2)OCCO3)C1`, the inhibition [1] was “inactive”, the Kd [2] was 105 nM and the Activity [3] was “inactive”. The Cmax [4] was 1420 ng/mL, the inhibition [5] was “inactive” and the inhibition [6] was “inactive”. The inhibition [7] was “inactive”, the inhibition [8] was “inactive” and the inhibition [9] was “inactive”. For the same compound, the inhibition [10] was “inactive”, the inhibition (Homo sapiens [11]) was “inactive” and the inhibition [12] was “inactive”. For the same compound, the inhibition [13] was “inactive”, the inhibition [14] was “inactive” and the inhibition [15] was “inactive”. For the same compound, the inhibition [16] was “inactive”, the inhibition [17] was “inactive” and the inhibition [18] was “inactive”. For the same compound, the inhibition [19] was “inactive”, the inhibition [20] was “inactive” and the inhibition [21] was “inactive”. For the same compound, the inhibition (Homo sapiens [22]) was “inactive”, the inhibition (Mus musculus [23]) was “inactive” and the inhibition (Mus musculus [24]) was “inactive”.
